Consider eleven compounds from ChEMBL document CHEMBL2062525, “Substituted 3-(5-imidazo[2,1-b]thiazolylmethylene)-2-indolinones and analogues: synthesis, cytotoxic activity, and study of the mechanism of action” (J Med Chem, 2012).

SMILES strings stand for the structures. Structures can show the parent of a compound that is named as a salt.

What all share (type): functional
Assay [1] is described as follows: Cytotoxicity against human leukemia cells after 48 hrs. The conditions noted are these: Leukemia cell. The essentials:
(§1)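 NCI 60-cell panel (subpanels include leukemia and prostate). […] Percent growth relative to untreated control; some repeats averaged over two experiments.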

The next assay deals with NSCLC. As to the kind of experiment: Cytotoxicity against human NSCLC cells after 48 hrs. The essentials:
(§2)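 NCI 60-cell panel subpanel lines; compounds first screened at a single 10−5 M, then those passing threshold tested in five-concentration assay over 10−9 to 10−4 M (some to 10−3 M), 48 h exposure. Growth relative to untreated control measured as cell protein; GI50, TGI and LC50 derived; some values are means of two experiments.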

The nature of assay [2]: Cytotoxicity against human COLON cells after 48 hrs. The essentials: as §2
Assay [3] is described as follows: Cytotoxicity against human CNS cancer cells after 48 hrs. The conditions noted are these: Cancer cell lines. The method, boiled down: as §2
Assay [4] is described as follows: Cytotoxicity against human melanoma cells after 48 hrs. As to conditions: Melanoma cell. The method, boiled down: as §2
Assay [5] is described as follows: Cytotoxicity against human ovarian cancer cells after 48 hrs. As to conditions: Cancer cell lines. The method, boiled down: as §2
Assay [6] can be described thus: Cytotoxicity against human renal cancer cells after 48 hrs. The conditions noted are these: Cancer cell lines. The method, boiled down: as §2
Assay [7] is described as follows: Cytotoxicity against human breast cancer cells after 48 hrs. As to conditions: Cancer cell lines. The method, boiled down:
as §2

The nature of assay [8]: Cytotoxicity against human prostate cancer cells after 48 hrs. As to conditions: Cancer cell lines. The method, boiled down:
as §1

By GI50 is commonly meant the concentration giving 50% growth inhibition. As a reminder, the TGI is the concentration at which net growth stops. A lower TGI goes with more potent growth arrest. Regarding `Cc1nn2c(/C=C3/C(=O)Nc4ccc(F)cc43)c(-c3ccc(Cl)cc3)nc2s1`, the GI50 in assay [1] stood at 25.1 µM; with NSCLC, 60.3 µM; in assay [2], 38 µM; in [3] it was 20.4 µM; in [4] it was 66.1 µM; in assay [5], 21.9 µM. The figures for the GI50 in [6] and in [7] were 26.3 µM and 36.3 µM, respectively. Moreover, the results for the TGI in assay [3], in assay [6] and in assay [7] were 79.4 µM, 72.4 µM and 95.5 µM, respectively.
Broadly, the LC50 is the concentration that kills 50% of the test population. Read a low LC50 as a more lethal substance. On to `COc1nc2sccn2c1/C=C1/C(=O)Nc2cccc(Cl)c21`, for which the GI50 was 2.19 µM in [1]; 7.08 µM in the assay with NSCLC; 3.72 µM in assay [2]; 6.31 µM in assay [3]; 4.9 µM in [4]; 4.68 µM in assay [5]. In addition, the figures for the GI50 in assay [6], in [8] and in assay [7] were 7.08 µM, 13.2 µM and 3.24 µM, respectively. For the same compound, the concentration for total growth inhibition (TGI) in [1] was 64.6 µM; with NSCLC it was 70.8 µM; in assay [2], 91.2 µM; in assay [3] it was 32.4 µM; in assay [4], 60.3 µM; in assay [5], 43.6 µM. Further, the TGI in assay [6] came out at 49 µM; in assay [7], 50.1 µM. The values for the LC50 in [3] and in assay [7] were 87.1 µM and 93.3 µM, respectively. In assay [5], this compound registered an LC50 (concentration killing 50% of starting cells) of 97.7 µM. Further, in [6] (read-out: LC50 (the source's name)), the CC50 was found to be 89.1 µM.
As for `Cc1ccc(-c2nc3sc(C)cn3c2/C=C2/C(=O)Nc3cc(C)c(O)cc32)cc1`, the GI50 in assay [1] is 52.5 µM; in the assay on NSCLC, 18.6 µM; in assay [2] it was 60.3 µM; in assay [3] it was 11.8 µM; in assay [4], 33.9 µM; in assay [5], 10.5 µM. The GI50 in assay [6] was 18.2 µM; in [8] it was 21.4 µM; in [7], 12.6 µM. Also, the TGI was 72.4 µM in the assay on NSCLC, 91.2 µM in [3], 63.1 µM in assay [5] and 63.1 µM in assay [7].
Turning to `O=C1Nc2ccccc2/C1=C\c1c(-c2ccccn2)nc2sccn12`, the GI50 in assay [1] stood at 0.35 µM; in the assay on NSCLC, 1.58 µM; in assay [2] it was 0.49 µM; in assay [3] it was 0.81 µM; in [4], 2.45 µM; in assay [5], 2.88 µM. Besides, the GI50 in assay [6] was 2.34 µM; in assay [8], 1.02 µM; in assay [7], 0.59 µM. The TGI in assay [1] is 14.8 µM; with NSCLC, 70.8 µM; in [2], 52.5 µM; in assay [3], 20.9 µM; in assay [4] it was 91.2 µM; in assay [5] it was 37.1 µM. The TGI came to 95.5 µM in assay [6] and 36.3 µM in assay [7]. Moreover, the LC50 in assay [3] is 89.1 µM. This compound came in with an LC50 (concentration killing 50% of starting cells) in [5] of 91.2 µM.
On to `Cc1ccc(-c2nc3sc(C)cn3c2/C=C2/C(=O)N(C)c3ccccc32)cc1`, for which the GI50 was 7.08 µM in assay [1]; 24 µM with NSCLC; 20.4 µM in [2]; 19.1 µM in assay [3]; 17.4 µM in assay [4]; 32.4 µM in assay [5]. In addition, the figures for the GI50 in [6], in assay [8] and in [7] were 15.1 µM, 6.46 µM and 13.5 µM, respectively. For the same compound, the concentration for total growth inhibition (TGI) in assay [1] is 63.1 µM; in the assay on NSCLC, 89.1 µM; in assay [3] it was 75.9 µM; in assay [4] it was 87.1 µM; in [5] it was 89.1 µM; in assay [6] it was 85.1 µM. In [7], the TGI amounted to 75.9 µM.
`COc1ccc2c(c1)/C(=C\c1c(-c3ccc(Cl)cc3)nc3sc(C)nn13)C(=O)N2`: the GI50 came to 69.2 µM in assay [3], 81.3 µM in assay [6] and 95.5 µM in [7].
For the compound `Cc1cn2c(/C=C3/C(=O)Nc4cc(Cl)ccc43)c(C)nc2s1`, the GI50 is 1.07 µM in assay [1]; 2.29 µM in the assay with NSCLC; 0.98 µM in assay [2]; 2.4 µM in assay [3]; 1.58 µM in assay [4]; 7.41 µM in [5]. In addition, the GI50 came out at 4.79 µM in [6], 2.29 µM in assay [8] and 1.2 µM in assay [7]. Moreover, the total growth inhibition concentration (TGI) in assay [1] turned out to be 37.1 µM; in assay [2], 66.1 µM; in assay [3], 25.7 µM; in assay [4], 57.5 µM; in assay [6] it was 70.8 µM; in assay [7] it was 15.8 µM.
Take `COc1nc2sccn2c1C=C1C(=O)Nc2ccc(F)cc21` (mixture of isomers): the GI50 in assay [1] was found to be 3.39 µM; in the assay with NSCLC, 6.03 µM; in [2] it was 3.16 µM; in assay [3] it was 6.46 µM; in assay [4], 6.03 µM; in assay [5] it was 5.62 µM. Further, the GI50 in assay [6] was determined as 6.76 µM; in [8], 12 µM; in [7], 2.88 µM. The TGI in the assay on NSCLC came out at 66.1 µM; in assay [2], 61.7 µM; in assay [3], 42.7 µM; in assay [4], 47.9 µM; in [5], 44.7 µM; in [6], 47.9 µM. Moreover, the total growth inhibition concentration (TGI) in [8] came to 93.3 µM; in [7], 51.3 µM.
In the case of `CC[C@]1(O)C[C@H]2CN(CCc3c([nH]c4ccccc34)[C@@](C(=O)OC)(c3cc4c(cc3OC)N(C=O)[C@H]3[C@@](O)(C(=O)OC)[C@H](OC(C)=O)[C@]5(CC)C=CCN6CC[C@]43[C@@H]65)C2)C1` [VINCRISTINE SULFATE], the GI50 is 0.1 µM in assay [1]; 0.25 µM with NSCLC; 0.1 µM in assay [2]; 0.13 µM in assay [3]; 0.16 µM in assay [4]; 0.32 µM in [5]. For the same compound, the GI50 in [6] turned out to be 0.32 µM; in assay [8] it was 0.13 µM; in assay [7] it was 0.32 µM. Net growth in assay [2] stopped (TGI) at 3.98 µM.
With `COc1nc2sccn2c1/C=C1/C(=O)Nc2ccc(Cl)cc21`, the GI50 in assay [1] worked out at 1.32 µM; in the assay on NSCLC, 4.27 µM; in assay [2] it was 1.41 µM; in [3] it was 3.31 µM; in assay [4], 3.72 µM; in [5], 3.47 µM. For the same compound, the GI50 in [6] came out at 3.31 µM; in assay [8], 3.98 µM; in [7], 2.45 µM. Besides, the TGI stood at 26.3 µM in assay [1]; 89.1 µM in the assay on NSCLC; 64.6 µM in assay [2]; 40.7 µM in [3]; 40.7 µM in assay [4]; 46.8 µM in [5]. Moreover, the TGI in [6] came out at 58.9 µM; in assay [8], 81.3 µM; in assay [7], 74.1 µM.
Regarding `Cc1nn2c(/C=C3/C(=O)Nc4ccc(F)cc43)c(C)nc2s1`, the GI50 in assay [1] amounted to 2.34 µM; with NSCLC it was 19.5 µM; in assay [2], 4.17 µM; in [3], 20.9 µM; in [4] it was 26.9 µM; in assay [5] it was 33.9 µM. For the same compound, the concentration for 50% growth inhibition (GI50) in assay [6] is 26.9 µM; in assay [7], 6.31 µM. The figures for the TGI in assay [3] and in assay [7] were 87.1 µM and 57.5 µM, respectively.
